System: MS2 coat protein
Test: apparent Kd, MS2 coat protein; higher = weaker binding; RNA-MaP array; FMN 200 µM where present
Outline: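 Stalled E. coli RNA polymerase produced the designs on Illumina sequencing-chip clusters. SNAP-549-labelled MS2 coat protein was added from 0.7 or 1.5 nM, doubling to 3 µM, without and then with constant ligand, in 100 mM Tris-HCl pH 7.5, 80 mM KCl, 4 mM MgCl2, BSA, DTT, yeast tRNA and Tween-20. The apparent Kd is the median of filtered per-cluster fits of green signal normalised to red-channel RNA signal and control-cluster median Fmax.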

[1] = designed as: OFF switch for flavin mononucleotide, no ligand
[2] = ligand present: flavin mononucleotide, designed as: OFF switch for flavin mononucleotide
[3] = designed as: ON switch for flavin mononucleotide, no ligand
[4] = ligand present: flavin mononucleotide, designed as: ON switch for flavin mononucleotide

Sequence	apparent Kd [1]	apparent Kd [2]	apparent Kd [3]	apparent Kd [4]
GCCUCAGAAUUAAUUGUGAGAGGCAGAAGGCUAUAUCUCGUGGUAAACAUGAGGAUCACCCAUGUAGAGGAUAUGCUAUUACAG	8.25 nM	9.99 nM	–	–
ACAUGCAUAGCGAUAUGAUCGAGAGAUCAUGUCGCUAAAUUUAGAAGGACAUGAGGAUCACCCAUGUAGGAUAUGGGAGCAUGC	–	–	87.9 nM	17.1 nM
CCCGCUGCUGUGAGGAUAUGCCUGUGGGUGCGUGGGUAGAAGGCACAUGAGGAUCACCCAUGUCCUGCGGCUCC	366 nM	244 nM	–	–
UGUGCGUAUGUGAGGAUAUGCUGGUCCUUGGAUCGGCAGAAGGCACAUGAGGAUCACCCAUGUGGUGUCGUUCA	264 nM	27.2 nM	–	–
UCCUCGAUGUAGAAGGCCGCGUCCGGCUCACGCGGAGGAUAUACAUGAGGAUCACCCAUGUGUUUGUGGCUAAUAUGGUACGAA	159 nM	18.2 nM	–	–
UGCUGUGUCAGAGGAUAUACACCUAUAAUCCAUUGCAAAUAGCGAUGGACAUGAGGAUCACCCAUGUAGAAGGCUGUCACAGCA	214 nM	647 nM	–	–
AAUAGCUAAGGAUAUACAUGAGGAUCACCCAUGUAAAACACUACUUGGAACCGCCUCGGUAGAAGGUAGAAAAU	–	22.3 nM	–	–
GAGUAGAUCCGAGGAUAUACAAUCCGGAAACGGUACAUGAGGAUCACCCAUGUAGAAGGCGGAUCUACAGGUACUAAAGUACCU	–	7.89 nM	–	–
UGAGCCUCGUGAGGAUAUACAUGAGGAUCACCCAUGUAAUAAAGUGAACGGAGGAAACUCCGAAUGUAGAAGGCACGAGGCUUA	18.7 nM	146 nM	–	–
UAUAUAUAGGCAGGAUAUACAUGAAUAUAUAUAAUAUAAUAUGAUGUAACAUGAGGAUCACCCAUGUAGAAGGGCCAAUAUAUA	32.6 nM	64.9 nM	–	–
UUAAAUCAUGUAGGAUAUGCGUGGAGAAACUAUGCAGAAGGACAUGAGGAUCACCCAUGUGCUUCCGUCUGCGUACAGAUGGUA	26.3 nM	156 nM	–	–
GGACGUCACAUUAACAUGAGGAUCACCCAUGUCUAUAGACAUGAGGAUAUGGAUCCUAAUUGGAUCCAGAAGGCAUGGACGUCC	–	–	787 nM	46.3 nM
UAAUUGUGAGGAUAUUCGUAGUUCACGGAGACGUGAAUUACGGAGAAGGCACAUGAGGAUCACCCAUGUUCCUU	17.8 nM	84.8 nM	–	–
UUAAUUAUACAAGGAUAUCUAUUGUAGUUUCGACUUACAUGAGGAUCACCCAUGUUUUUAUGUUUAGAGAAGGUGUAUUUUCAG	–	–	104 nM	77.3 nM
GGUGGACAUGAGGAUCACCCAUGUGAGGAUAUCGGCUGGCUAGUGGCGGAUGGCUUCUCGAGAAGGCGCAUAGU	76.9 nM	66 nM	–	–
CCAUGUUAGCAGGAUAUGCAAUAAAUCUUUUAAGCAGAAGGGCUUACAUGAGGAUCACCCAUGUAUAAAGUCAA	19.8 nM	45.6 nM	–	–
CUUGUUUAUGUGAGGAUAUACUGUUAGUAUAGUUUGUAGAAGGUACAUGAGGAUCACCCAUGUUUAUUACUCUU	13.7 nM	13.8 nM	–	–
GUGGUCAGACAUGAGGAUCACCCAUGUGGAAUAAAUAACAGACAGGAUAUAUAAUAUAGGAUAUAGUAGAAGGGUCGAUUGGUG	–	–	81.9 nM	85.8 nM
AAGCACAGAGGAUAUACAUGGGUGAUAAAAAUCAUGUAAAAACAUGAGGAUCACCCAUGUAGAAGGCUGUGCAA	22 nM	23.1 nM	–	–
CUUCAGUGAGGAUAUGGCAUGCGCUGAUAAGCGCUCUCACGCCAGAAGGCACAUGAGGAUCACCCAUGUAAAAC	39.1 nM	152 nM	–	–
CCGCCCUGAGGAUAUCCACCCUCAUACAUGAGGAUCACCCAUGUUCACCCUUGGGUUCCCGGAGAAGGCAGCUUUC	347 nM	393 nM	–	–
ACGCUUUGGGAGAAGGUACGUUAAUUUUUUUCCACAUGAGGAUCACCCAUGUAAGGAUAUCCCGGCGUUAAAUAGGCUACAGCA	7.2 nM	8.14 nM	–	–
UGUGUUAUCGGAGGAUAUCGAUAUCAAACAUGAGGAUCACCCAUGUUGAGGAUCACCCAUGUUCACGAGAAGGCCGGCGUACUC	–	–	112 nM	194 nM
AAACAGCGAAGAUAAUAAUGAAUACAUGAGGAUCACCCAUGUAAGGAUAUCGUCAGGAAUACUGACGAGAAGGUACAUACGCUG	16 nM	22.4 nM	–	–
CGUAGGAUCCAGAAGGCAUGAAACAUGAGGAUCACCCAUGUCAAAUACAUGAGGAUAUGGAUCCUACGAAAAGUGCGAAAGCAC	–	–	3.95 nM	3.84 nM
AUCGGGAGAGGAUAUACAUGAGGAUCACCCAUGUUGGGAACAUCGGUUUGUUAGUUGCGUAGAAGGCUCGGGCG	46.4 nM	66.3 nM	–	–
ACUUCACAUGAGGAUCACCCAUGUGAGGAUAUCGUCGAGGAUGUAAUGCCAUCCGUGGCGAGAAGGCGCAUGGU	29.9 nM	77.7 nM	–	–
CCUCAGUAAGGAUAUCAGCUUAGGAGGUUGGUAAUGAGAGCUGAGAAGGUACAUGAGGAUCACCCAUGUUAGUU	30.6 nM	76.4 nM	–	–
